{
  "source": "ChEMBL document CHEMBL2429791",
  "about": "“Preparation of asymmetric urea derivatives that target prostate-specific membrane antigen for SPECT imaging” (J Med Chem, 2013)",
  "key": {"[1]": {"assay": "Distribution coefficient, log D of the compound", "format": "physicochemical", "details": "octanol/water"}, "[2]": {"test_system": "Nucleic Acid", "assay": "Ratio of drug level in human PC3 cells xenografted in C.B.-17/Icr +/+ Jcl mouse to muscle of C.B.-17/Icr +/+ Jcl mouse xenografted with human LNCAP and PC3 cells at 25.9 MBq, iv after 6 hrs", "format": "ADME, organism-based", "details": "in vivo", "summary_of_the_method": "(§1)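 Mice (22–24 g) carried PC-3 (right shoulder) and LNCaP (left shoulder) tumors, raised by injecting 1–5 × 10⁶ cells in 1:1 PBS/Matrigel and used at about 5–10 mm diameter. [¹²⁵I]-tracer was given via the tail vein, n=4 per time point, and mice were decapitated at 2 min, 30 min, 1, 3 or 6 h. Tissues were weighed and γ-counted as %ID/g. Tumor/blood and tumor/muscle ratios were taken from %ID/g, mean ± SD.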"}, "[3]": {"test_system": "Nucleic Acid", "assay": "Ratio of drug level in human LNCAP cells xenografted in C.B.-17/Icr +/+ Jcl mouse to muscle of C.B.-17/Icr +/+ Jcl mouse xenografted with human LNCAP and PC3 cells at 25.9 MBq, iv after 6 hrs", "format": "ADME, organism-based", "details": "in vivo", "summary_of_the_method": "(§2)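 Tumor-to-blood and tumor-to-muscle ratios were calculated from %ID/g values in ¹²⁵I-tracer biodistribution in LNCaP/PC-3 xenografted mice. Tail-vein dosing, n=4 per time point, sacrifice at 2 min, 30 min, 1, 3 or 6 h.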"}, "[4]": {"assay": "Ratio of drug level in human PC3 cells xenografted in C.B.-17/Icr +/+ Jcl mouse to blood of C.B.-17/Icr +/+ Jcl mouse xenografted with human LNCAP and PC3 cells at 25.9 MBq, iv after 6 hrs", "format": "ADME, organism-based", "details": "PC3 tumour xenograft relative to blood", "summary_of_the_method": "as §1"}, "[5]": {"test_system": "LNCaP", "assay": "Biodistribution in LNCAP cells in C.B.-17/Icr +/+ Jcl mouse xenografted with human LNCAP and PC3 cells at 25.9 MBq, iv after 6 hrs", "format": "ADME, organism-based", "details": "in vivo", "summary_of_the_method": "(§3)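 ¹²⁵I-labelled tracer given iv by tail vein to mice (22–24 g) bearing LNCaP (left shoulder) and PC-3 (right shoulder) xenografts of about 5–10 mm, grown from 1–5 × 10⁶ cells in 1:1 Matrigel. n=4 per time point; decapitated at 2 min, 30 min, 1, 3, 6 h. Tissues weighed and counted; uptake as %ID/g, mean ± SD.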"}, "[6]": {"test_system": "Muscle tissue", "assay": "Biodistribution in muscle of C.B.-17/Icr +/+ Jcl mouse xenografted with human LNCAP and PC3 cells at 25.9 MBq, iv after 6 hrs", "format": "ADME, organism-based", "details": "in vivo", "summary_of_the_method": "(§4)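 Radioiodinated (¹²⁵I) tracer given by tail-vein injection to mice bearing LNCaP (left shoulder) and PC-3 (right shoulder) xenografts, 22–24 g, grown to about 5–10 mm. Groups of n=4 were decapitated at 2 min, 30 min, 1 h, 3 h or 6 h. Tissues were weighed and counted, and uptake was expressed as %ID/g (mean ± SD).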"}, "[7]": {"test_system": "Heart", "assay": "Biodistribution in heart of C.B.-17/Icr +/+ Jcl mouse xenografted with human LNCAP and PC3 cells at 25.9 MBq, iv after 6 hrs", "format": "ADME, organism-based", "details": "in vivo", "summary_of_the_method": "as §3"}, "[8]": {"test_system": "Liver", "assay": "Biodistribution in liver of C.B.-17/Icr […] Jcl mouse xenografted with human LNCAP and PC3 cells at 25.9 MBq, iv after 6 hrs", "format": "ADME, organism-based", "details": "in vivo", "summary_of_the_method": "as §3"}, "[9]": {"test_system": "Kidney", "assay": "Biodistribution in kidney of C.B.-17/Icr […] Jcl mouse xenografted with human LNCAP and PC3 cells at 25.9 MBq, iv after 6 hrs", "format": "ADME, organism-based", "details": "in vivo", "summary_of_the_method": "as §3"}, "[10]": {"test_system": "Nucleic Acid", "assay": "Ratio of drug level in human LNCAP cells xenografted in C.B.-17/Icr +/+ Jcl mouse to muscle of C.B.-17/Icr +/+ Jcl mouse xenografted with human LNCAP and PC3 cells at 25.9 MBq, iv after 3 hrs", "format": "ADME, organism-based", "details": "in vivo", "summary_of_the_method": "as §2"}, "[11]": {"assay": "Ratio of drug level in human PC3 cells xenografted in C.B.-17/Icr +/+ Jcl mouse to blood of C.B.-17/Icr +/+ Jcl mouse xenografted with human LNCAP and PC3 cells at 25.9 MBq, iv after 3 hrs", "format": "ADME, organism-based", "details": "PC3 tumour xenograft relative to blood", "summary_of_the_method": "as §1"}, "[12]": {"test_system": "Nucleic Acid", "assay": "Ratio of drug level in human LNCAP cells to human PC3 cells xenografted in C.B.-17/Icr […] Jcl mouse at 25.9 MBq, iv after 3 hrs", "format": "ADME, organism-based", "details": "in vivo"}, "[13]": {"test_system": "Thyroid gland", "assay": "Biodistribution in thyroid of C.B.-17/Icr +/+ Jcl mouse xenografted with human LNCAP and PC3 cells at 25.9 MBq, iv after 3 hrs", "format": "ADME, organism-based", "details": "in vivo", "summary_of_the_method": "as §4"}, "[14]": {"test_system": "Heart", "assay": "Biodistribution in heart of C.B.-17/Icr +/+ Jcl mouse xenografted with human LNCAP and PC3 cells at 25.9 MBq, iv after 3 hrs", "format": "ADME, organism-based", "details": "in vivo", "summary_of_the_method": "as §3"}, "[15]": {"test_system": "Stomach", "assay": "Biodistribution in stomach of C.B.-17/Icr +/+ Jcl mouse xenografted with human LNCAP and PC3 cells at 25.9 MBq, iv after 3 hrs", "format": "ADME, organism-based", "details": "in vivo", "summary_of_the_method": "as §4"}, "[16]": {"test_system": "Thyroid gland", "assay": "Biodistribution in thyroid of C.B.-17/Icr +/+ Jcl mouse xenografted with human LNCAP and PC3 cells at 25.9 MBq, iv after 1 hr", "format": "ADME, organism-based", "details": "in vivo", "summary_of_the_method": "as §4"}, "[17]": {"test_system": "PC-3", "assay": "Biodistribution in PC3 cells in C.B.-17/Icr +/+ Jcl mouse xenografted with human LNCAP and PC3 cells at 25.9 MBq, iv after 1 hr", "format": "ADME, organism-based", "details": "in vivo", "summary_of_the_method": "as §3"}, "[18]": {"test_system": "Heart", "assay": "Biodistribution in heart of C.B.-17/Icr +/+ Jcl mouse xenografted with human LNCAP and PC3 cells at 25.9 MBq, iv after 1 hr", "format": "ADME, organism-based", "details": "in vivo", "summary_of_the_method": "as §3"}, "[19]": {"test_system": "Spleen", "assay": "Biodistribution in spleen of C.B.-17/Icr +/+ Jcl mouse xenografted with human LNCAP and PC3 cells at 25.9 MBq, iv after 1 hr", "format": "ADME, organism-based", "details": "in vivo", "summary_of_the_method": "as §4"}, "[20]": {"test_system": "PC-3", "assay": "Biodistribution in PC3 cells in C.B.-17/Icr +/+ Jcl mouse xenografted with human LNCAP and PC3 cells at 25.9 MBq, iv after 30 mins", "format": "ADME, organism-based", "details": "in vivo, 0.5 h", "summary_of_the_method": "as §3"}, "[21]": {"test_system": "LNCaP", "assay": "Biodistribution in LNCAP cells in C.B.-17/Icr +/+ Jcl mouse xenografted with human LNCAP and PC3 cells at 25.9 MBq, iv after 30 mins", "format": "ADME, organism-based", "details": "in vivo, 0.5 h", "summary_of_the_method": "as §3"}, "[22]": {"assay": "Ratio of drug level in human LNCAP cells xenografted in C.B.-17/Icr +/+ Jcl mouse to blood of C.B.-17/Icr +/+ Jcl mouse xenografted with human LNCAP and PC3 cells at 25.9 MBq, iv after 2 mins", "format": "ADME, organism-based", "details": "LNCAP tumour xenograft relative to blood", "summary_of_the_method": "as §2"}, "[23]": {"test_system": "Muscle tissue", "assay": "Biodistribution in muscle of C.B.-17/Icr +/+ Jcl mouse xenografted with human LNCAP and PC3 cells at 25.9 MBq, iv after 2 mins", "format": "ADME, organism-based", "details": "in vivo", "summary_of_the_method": "as §4"}, "[24]": {"test_system": "Spleen", "assay": "Biodistribution in spleen of C.B.-17/Icr +/+ Jcl mouse xenografted with human LNCAP and PC3 cells at 25.9 MBq, iv after 2 mins", "format": "ADME, organism-based", "details": "in vivo", "summary_of_the_method": "as §4"}},
  "data": [
    {"smiles": "O=C(O)CC[C@H](NC(=O)N[C@@H](CSC1CC(=O)N(CCCC[C@H](NC(=O)CNC(=O)c2cccc([125I])c2)C(=O)O)C1=O)C(=O)O)C(=O)O", "note": "(some centres undefined)", "values": [
      {"measurement": "logD", "setting": "[1]", "value": -1.97},
      {"measurement": "Ratio", "setting": "[2]", "value": 2.1},
      {"measurement": "Ratio", "setting": "[3]", "value": 76.7},
      {"measurement": "Kp at 6 h", "setting": "[4]", "value": 0.4},
      {"measurement": "Drug uptake", "setting": "[5]", "value": 6.7, "unit": "% ID/g"},
      {"measurement": "Drug uptake", "setting": "[6]", "value": 0.1, "unit": "% ID/g"},
      {"measurement": "Drug uptake", "setting": "[7]", "value": 0.4, "unit": "% ID/g"},
      {"measurement": "Drug uptake", "setting": "[8]", "value": 4.5, "unit": "% ID/g"},
      {"measurement": "Drug uptake", "setting": "[9]", "value": 97.1, "unit": "% ID/g"},
      {"measurement": "Ratio", "setting": "[10]", "value": 49.4},
      {"measurement": "Kp at 3 h", "setting": "[11]", "value": 0.4},
      {"measurement": "Ratio", "setting": "[12]", "value": 33.9},
      {"measurement": "Drug uptake", "setting": "[13]", "value": 0.01, "unit": "%ID"},
      {"measurement": "Drug uptake", "setting": "[14]", "value": 0.7, "unit": "% ID/g"},
      {"measurement": "Drug uptake", "setting": "[15]", "value": 1, "unit": "%ID"},
      {"measurement": "Drug uptake", "setting": "[16]", "value": 0.01, "unit": "%ID"},
      {"measurement": "Drug uptake", "setting": "[17]", "value": 0.7, "unit": "% ID/g"},
      {"measurement": "Drug uptake", "setting": "[18]", "value": 1.3, "unit": "% ID/g"},
      {"measurement": "Drug uptake", "setting": "[19]", "value": 36.5, "unit": "% ID/g"},
      {"measurement": "Drug uptake", "setting": "[20]", "value": 0.9, "unit": "% ID/g"},
      {"measurement": "Drug uptake", "setting": "[21]", "value": 9.5, "unit": "% ID/g"},
      {"measurement": "Kp at 2 min", "setting": "[22]", "value": 0.6},
      {"measurement": "Drug uptake", "setting": "[23]", "value": 1.4, "unit": "% ID/g"},
      {"measurement": "Drug uptake", "setting": "[24]", "value": 12.5, "unit": "% ID/g"}
    ]}
  ]
}
